Most compounds without a hit are left out; they make up all but 1.2% or so of the library.
Rce1 inh – yeast Rce1p protease inhibitors, primary screen, biochemical, fluorescence, cell-free homogeneous; CAAX prenyl protease 2 (Saccharomyces cerevisiae (strain ATCC 204508 / S288c)), Q03530; yeast membranes, quenched prenylated peptide cleavage fluorescence; calls only; 290,000 compounds, 0.27% hits; AID 2563, 2010;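 active = fall in fluorescence gain of 50% or more versus controls, with final raw signal at or below 3038400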;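 also: plate controls were neutral control wells for no effect and wells lacking membranes for full effect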
proCasp7 act – procaspase-7 activators, primary screen, counter-screen for procaspase-3 activator project, biochemical, absorbance, HTS, human. 330,000 compounds, 0.093% hits. AID 463210, 2010. activation, % at 8.5 µM. recombinant procaspase-7, Ac-DEVD-pNA absorbance 405 nm; D23A/D198A/D206A triple mutant, cannot self-cleave; scale: DMSO 0, 5 µM enzyme 100. Caspase-7 (Homo sapiens), P55210;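 active = percent activation above the screen-wide mean plus 3 SD, cut at about 25% in these data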
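System: Uncleavable procaspase-7 mutant enzyme; Amount: 2 µM procaspase-7 mutant as dispensed; Schedule: 1 h compound preincubation, 2 h substrate cleavage, 25 °C; Measured by: 405 nm absorbance of p-nitroaniline; Evaluation: percent activation from buffer-corrected 0–120 min absorbance change; Control set: low DMSO alone, high DMSO plus 5 µM PC-7.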
proCasp3 act – activators of human procaspase-3 D3A mutant, primary screen, biochemical, absorbance, PC-3 D3A mutant, single concentration; recombinant procaspase-3 D3A, Ac-DEVD-pNA absorbance 405 nm; Caspase-3 (Homo sapiens), P42574; AID 463141, 2010; activation, % at 8.5 µM; 330,000 compounds, 0.11% hits;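 active = activation above the mean of all tested compounds plus 3 SD, cut at about 21% in these data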;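 also: 0% = DMSO alone and 100% = DMSO wells spiked with extra 5 µM PC-3 D3A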
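Test system: Procaspase-3 D3A mutant; medium: Zinc-free HEPES/NaCl buffer with 0.01% Triton X-100 at pH 7.4; reagent: DEVD-pNA substrate; doses: one concentration, 8.5 µM nominal, 0.8% DMSO; times: 1 h preincubation plus 2 h reaction at 25 °C; signal: Epi-absorbance at 405 nm of released p-nitroaniline, 0 and 120 min; replicates: singlicate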
Lipid droplet – inhibitors of hepatocyte lipid droplet formation, primary screen, imaging, high-throughput imaging, BODIPY stain; AML12 mouse hepatocytes, oleate lipid droplets; inhibition, % at 6.5 µM; 240,000 compounds, 0.4% hits; AID 1656, 2009;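 active = lipid droplet intensity inhibited by at least 50%, with more than 500 cells counted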
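Assay system: AML12 hepatocytes (mouse) / Also added: 100 µM oleic acid challenge / Times: overnight treatment with compound plus oleate / Detection: high-content imaging of BODIPY-stained droplets and DAPI nuclei / Evaluation: % inhibition of lipid droplet signal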
GAA850 FXN act – FXN promoter activators, primary screen, cell-based, luciferase luminescence, HEK293 lucGAA850 | HEK293 lucGAA850 FXN promoter luciferase reporter, 24 h; percent of 10 µM SAHA response | activation, % at 6 µM | 360,000 compounds, 0.56% hits | AID 540364, 2011;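 active = activation above the average of all compounds screened plus 3 SD, cutoff fixed separately per campaign, cut at about 7.5% in these data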;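 also: 0% = DMSO wells and 100% = 10 µM SAHA wells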
pCIP destab – p/CIP-EGFP fusion destabilizers, primary screen, fluorescence, F442A cells; 290,000 compounds, 0.01% hits; 16 h; AID 1984, 2009; decrease of EGFP signal, % at 10 µM; Q05BA5;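 active = EGFP signal decrease of at least 30% at 10 µM or well 3 SD below plate mean, unless failing retest; inactive = the rest, including hits failing retest or dose response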
Target sequence (Q05BA5 1-1403): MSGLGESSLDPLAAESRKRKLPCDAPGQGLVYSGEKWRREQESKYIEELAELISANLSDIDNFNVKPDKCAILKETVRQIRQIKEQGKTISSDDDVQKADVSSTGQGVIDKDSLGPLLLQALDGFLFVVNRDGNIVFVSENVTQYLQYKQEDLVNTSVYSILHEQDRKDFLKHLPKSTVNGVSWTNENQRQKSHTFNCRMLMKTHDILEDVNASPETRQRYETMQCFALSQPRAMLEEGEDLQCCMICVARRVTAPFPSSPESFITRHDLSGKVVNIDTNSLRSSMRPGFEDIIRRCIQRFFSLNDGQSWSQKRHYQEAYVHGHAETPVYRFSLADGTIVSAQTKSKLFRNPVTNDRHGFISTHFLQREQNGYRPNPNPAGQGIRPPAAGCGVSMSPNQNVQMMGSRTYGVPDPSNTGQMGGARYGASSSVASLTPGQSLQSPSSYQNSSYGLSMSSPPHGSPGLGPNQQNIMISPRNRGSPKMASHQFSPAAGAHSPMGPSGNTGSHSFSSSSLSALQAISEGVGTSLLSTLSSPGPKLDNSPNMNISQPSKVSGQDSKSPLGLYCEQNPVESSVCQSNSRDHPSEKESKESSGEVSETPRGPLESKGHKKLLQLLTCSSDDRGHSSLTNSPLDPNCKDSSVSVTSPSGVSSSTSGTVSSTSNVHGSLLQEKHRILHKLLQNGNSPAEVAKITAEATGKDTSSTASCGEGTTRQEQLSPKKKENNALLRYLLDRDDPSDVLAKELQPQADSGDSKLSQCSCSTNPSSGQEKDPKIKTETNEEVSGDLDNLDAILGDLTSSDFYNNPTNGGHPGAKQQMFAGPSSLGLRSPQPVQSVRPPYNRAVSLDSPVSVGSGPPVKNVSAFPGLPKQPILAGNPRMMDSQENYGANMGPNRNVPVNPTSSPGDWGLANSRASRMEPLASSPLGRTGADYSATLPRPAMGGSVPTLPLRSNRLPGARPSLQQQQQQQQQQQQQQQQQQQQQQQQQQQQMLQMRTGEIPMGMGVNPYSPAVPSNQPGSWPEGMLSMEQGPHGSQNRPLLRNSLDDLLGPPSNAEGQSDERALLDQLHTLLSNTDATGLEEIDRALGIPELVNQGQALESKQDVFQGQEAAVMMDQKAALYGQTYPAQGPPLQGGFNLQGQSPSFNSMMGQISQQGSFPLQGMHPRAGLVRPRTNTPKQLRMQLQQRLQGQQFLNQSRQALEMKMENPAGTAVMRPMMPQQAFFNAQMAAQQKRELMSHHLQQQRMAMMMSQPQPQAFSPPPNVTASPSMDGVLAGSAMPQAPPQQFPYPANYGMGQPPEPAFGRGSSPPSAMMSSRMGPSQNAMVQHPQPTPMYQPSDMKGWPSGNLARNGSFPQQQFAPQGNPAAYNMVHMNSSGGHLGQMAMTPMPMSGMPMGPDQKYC
Lipid drop inh – hepatocyte lipid droplet accumulation inhibitors, confirmation, imaging, AML12 mouse hepatocytes, single concentration, high-content | shares compounds with Lipid droplet | BODIPY lipid droplet imaging; droplets induced with 100 µM oleic acid | 870 compounds, 65% hits | inhibition, % at 5.2 µM;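 active = inhibition of lipid droplet metric at least 50%, with more than 300 cells in each of four replicates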;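 also: plate controls were DMSO with oleic acid for no effect and 5 µM Triacsin-C for full effect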
AML12 cytotox – AML12 hepatocyte cytotoxicity, counter-screen for hepatic lipid droplet formation project, imaging, DAPI nuclear morphology imaging; AML12 mouse hepatocytes; stronger effect = higher value; cells fed 100 µM oleate overnight; AID 463200, 2010; z-score at 5 µM; 870 compounds, 3% hits; shares compounds with Lipid droplet; in the data active = z-score above about 6.3;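 also: compound exposure lasted overnight at 37 °C before fixation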
AML12 tox conf – AML12 hepatocyte cytotoxicity, confirmation, cytotoxicity control for hepatic lipid droplet formation project, cell-based, single concentration; cytotoxicity, % at 50 µM; AML12 mouse hepatocyte viability, ATP luminescence; cells loaded with 100 µM oleic acid; shares compounds with Lipid droplet; 530 tested, under 10 active;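 active = cytotoxicity above 50% in each of four replicates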;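 also: compound exposure lasted overnight at 37 °C before the ATP read; 0% = DMSO-treated cells and 100% = wells with no cells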
Starred values were filed as active, the others as inactive; i = inactive; x = not tested or not shown.

SMILES | Rce1 inh | proCasp7 act | proCasp3 act | Lipid droplet | GAA850 FXN act | pCIP destab | Lipid drop inh | AML12 cytotox | others
C=C1[C@@H](OC(C)=O)C=C[C@@]2(C)C=CC(=O)[C@@](C)(OC(C)=O)[C@@H]2[C@@H](OC(C)=O)[C@]2(O)[C@@H](C)C(=O)O[C@H]2[C@H]1Cl | x | x | x | x | -2.3 | x | x | x
Cc1ccc(S(=O)(=O)NCc2ccc(C(=O)NC3CC3)cc2)cc1 | i | 2.4 | 3.3 | 60.0* | 0.3 | -5.1 | 62.5 | 0.0739 | AML12 tox conf=7.7
CCOc1ccc(CCNC(=O)CCn2nc(C)c3c(C)n(-c4ccccc4)nc3c2=O)cc1 | i | 4.4 | 3.6 | -11.6 | 0.4 | -5.1 | x | x
O=c1c(C/C=C/c2ccccc2)c(O)ccn1CCc1c[nH]c2ccccc12 | i | 6.8 | -3.4 | 60.1* | -0.8 | 3.3 | 105.5* | -0.194 | AML12 tox conf=13.1
Cc1cc2[nH]c3c4ccccc4nc(C)c3c2cc1C | x | x | x | x | -0.9 | x | x | x
CC(C)(C)C(=O)NCc1ccc(C(=O)CSc2nnc(-c3ccncc3)n2C2CC2)s1 | x | x | x | x | 0.5 | x | x | x
Cc1c(C)n(-c2ccccc2)c2ncnc(NCCCN(C)C)c12 | i | 0.8 | 5.6 | -2.9 | 0.2 | -0.5 | x | x
Nc1cc(Nc2ccccc2)c2nonc2c1[N+](=O)[O-] | i | -19.3 | -11.4 | 101.3* | 0.5 | -6.5 | 110.3* | 0.69 | AML12 tox conf=3.5
CC(C)C[C@@H](CN1CCCC1CN1C(=S)NC[C@@H]1Cc1ccc(O)cc1)N1C[C@H](Cc2ccc(O)cc2)N(CCc2ccccc2)C1=S (some centres undefined) | x | x | x | x | -3.7 | x | x | x
COCCn1cnc2c(c1=O)c1nc3ccccc3nc1n2/N=C/c1ccc(OC)c(OC)c1 | i | 5.0 | 6.9 | 52.6* | -4.9 | -22.8 | 4.6 | 0.688
CCOc1ccc(CCNC(=O)CSc2cc(=O)n(CC)c3ccccc23)cc1OCC | i | -1.6 | -5.1 | 93.3* | 2.1 | -23.1 | 105.1* | -0.186 | AML12 tox conf=13.9
CCOc1ccc(CCNC(=O)COC(=O)c2cc([N+](=O)[O-])ccc2N2CCOCC2)cc1OCC | i | -11.3 | -7.3 | 68.3* | 0.3 | 4.5 | 102.6* | -0.406 | AML12 tox conf=18.3
CCc1sc(C(=O)Nc2ccc3c(c2)OCO3)cc1C | x | 0.4 | 0.6 | x | 7.3 | x | x | x
Fc1ccc(-c2cnn3c(-c4cccs4)ccnc23)cc1 | i | x | x | 62.7* | 7.4 | -269.3 | 79.4* | -0.157
O=[N+]([O-])c1ccc(-[n+]2nc(-c3ccccc3)nn2-c2ccccc2)cc1 | i | 6.3 | -0.6 | 86.6* | 0.1 | -2.5 | 114.7* | -0.741 | AML12 tox conf=11.6
CCOc1ccc(CCNC(=O)Cn2nc(C)c3c(C)n(-c4ccccc4)nc3c2=O)cc1OCC | i | 9.7 | 0.6 | 90.6* | -0.4 | -0.4 | 93.3* | -0.624 | AML12 tox conf=8.1
COc1ccc(NC(=S)Nc2cc(C)ccn2)c(OC)c1 | i | 0.5 | -2.2 | -5.2 | 6.7 | 0.4 | x | x
CC1=C(C(=O)N2CCOCC2)CC(CC(=O)NC(c2ccccc2)c2ccccc2)C(=O)N1Cc1ccc(F)cc1 (centres undefined) | x | x | x | x | -1.5 | x | x | x
COP(=O)(OC)C(Nc1ccc(C)cc1)c1ccc(Br)cc1 (centres undefined) | x | x | x | x | 0.2 | x | x | x
